For one experiment, the target named is Phosphatidylinositol 4,5-bisphosphate 3-kinase catalytic subunit gamma isoform (Homo sapiens, UniProt P48736). Kind of experiment: Inhibition of PI3Kgamma after 4 hrs. In outline:
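Recombinant PI3Kγ incubated 4 h at room temperature with or without compound at final concentrations of 3, 10, 30 and 50 μM.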
Phosphatidylinositol 4,5-bisphosphate 3-kinase catalytic subunit gamma isoform, sequence (P48736 whole entry, canonical isoform): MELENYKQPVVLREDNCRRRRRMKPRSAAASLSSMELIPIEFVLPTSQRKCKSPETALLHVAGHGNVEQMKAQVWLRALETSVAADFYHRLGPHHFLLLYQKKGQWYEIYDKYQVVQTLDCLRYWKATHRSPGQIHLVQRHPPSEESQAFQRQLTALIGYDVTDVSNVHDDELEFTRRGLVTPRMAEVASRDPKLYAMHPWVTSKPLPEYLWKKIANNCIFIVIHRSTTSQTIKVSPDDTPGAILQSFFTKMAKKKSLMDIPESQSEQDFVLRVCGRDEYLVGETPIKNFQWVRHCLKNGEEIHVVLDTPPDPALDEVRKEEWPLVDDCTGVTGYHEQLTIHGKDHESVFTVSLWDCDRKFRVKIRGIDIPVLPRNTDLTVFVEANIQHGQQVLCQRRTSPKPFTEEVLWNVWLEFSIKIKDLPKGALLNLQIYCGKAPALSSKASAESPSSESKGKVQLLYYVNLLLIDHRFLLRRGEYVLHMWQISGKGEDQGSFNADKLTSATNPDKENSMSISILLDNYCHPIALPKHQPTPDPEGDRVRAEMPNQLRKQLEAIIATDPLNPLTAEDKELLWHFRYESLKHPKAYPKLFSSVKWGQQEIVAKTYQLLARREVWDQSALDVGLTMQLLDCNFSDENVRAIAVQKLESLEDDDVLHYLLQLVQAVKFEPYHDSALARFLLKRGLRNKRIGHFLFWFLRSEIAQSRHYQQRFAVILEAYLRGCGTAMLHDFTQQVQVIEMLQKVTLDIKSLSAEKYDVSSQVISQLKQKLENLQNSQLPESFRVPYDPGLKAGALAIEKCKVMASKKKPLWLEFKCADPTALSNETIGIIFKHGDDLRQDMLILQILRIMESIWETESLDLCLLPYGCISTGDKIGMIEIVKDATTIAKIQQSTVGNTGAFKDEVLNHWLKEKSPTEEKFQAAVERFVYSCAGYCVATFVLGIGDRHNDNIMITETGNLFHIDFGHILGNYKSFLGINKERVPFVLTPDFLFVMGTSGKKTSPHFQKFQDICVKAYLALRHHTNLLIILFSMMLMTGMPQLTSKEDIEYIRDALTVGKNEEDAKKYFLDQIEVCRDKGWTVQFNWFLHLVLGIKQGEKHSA
`CC(=O)Oc1ccccc1C1OC(c2ccc3c(c2)OCCO3)=NN1C(C)=O` (stereo unspecified): it took 2060 nM to reach half-maximal inhibition (IC50).

As to `CC(=O)Oc1ccc(Cl)cc1C1OC(c2ccc3c(c2)OCCO3)=NN1C(C)=O` (stereo unspecified), the midpoint of inhibition, the IC50, lay at 980 nM.

With `CC(=O)Oc1ccc(Br)cc1C1OC(c2ccc3c(c2)OCCO3)=NN1C(C)=O` (stereo unspecified), the IC50 (usually the concentration needed to halve the response being measured) turned out to be 1310 nM.

On to `CC(=O)Oc1c(Cl)cc(Cl)cc1C1OC(c2ccc3c(c2)OCCO3)=NN1C(C)=O` (stereo unspecified), for which half-maximal inhibition (IC50) was put at 1750 nM.

The compound `CC(=O)Oc1c(Br)cc(Br)cc1C1OC(c2ccc3c(c2)OCCO3)=NN1C(C)=O` (stereo unspecified) returned an IC50 of 1980 nM.

The next experiment has as its system T-cell. Kind of experiment: Selectivity index, ratio of CC50 for lymph node T cell to IC50 for lymph node T cell. Type of experiment: functional.
For the compound `C/C=C/C[C@@H](C)[C@@H](O)[C@H]1C(=O)N[C@@H](CC)C(=O)N(C)CC(=O)N(C)[C@@H](CC(C)C)C(=O)N[C@@H](C(C)C)C(=O)N(C)[C@@H](CC(C)C)C(=O)N[C@@H](C)C(=O)N[C@H](C)C(=O)N(C)[C@@H](CC(C)C)C(=O)N(C)[C@@H](CC(C)C)C(=O)N(C)[C@@H](C(C)C)C(=O)N1C` [CYCLOSPORINE], the “Ratio CC50/IC50” value is 196.86.
